Measured values from different studies.
Target: Aurora kinase B (AURKB, Homo sapiens, UniProt Q96GD4)

C#Cc1n[nH]c2c(-c3cn([C@@H](C)c4ccccc4)c(=O)[nH]c3=O)cc(F)cc12
inhibition (enzyme activity; inhibitor; 0.1 µM): 0.1%

N#CC1(c2ccccn2)CCN(Cc2cc(C(=O)O)c(=O)n3ccccc23)CC1
remaining binding (cell-free assay; competition with immobilised ligand; 1 µM): 76%

Nc1ncc(-c2nc(N3CCOCC3)nc(N3CCOCC3)n2)c(C(F)F)n1
remaining binding (binding; competition with immobilised ligand; 10 µM): 91%

O=c1[nH]c2ccccc2n1C1CCN(Cc2ccc(-c3[nH]c4cc5ncnc5cc4nc3-c3ccccc3)cc2)CC1
remaining activity (enzyme activity; 0.5 µM): 98.7%

C#Cc1n[nH]c2c(-c3cn([C@@H](C)c4ccccn4)c(=O)[nH]c3=O)cc(F)cc12
inhibition (enzyme activity; inhibitor; 0.1 µM): 4.9%

Cn1cc(-c2cccc(N3CCc4c(sc5c4CC(C)(C)C5)C3=O)c2CO)cc(Nc2ccncn2)c1=O
inhibition (enzyme activity; inhibitor; 1 µM): 6%

CC(C)(C)c1cc(C=C(C#N)C#N)cc(Br)c1O
remaining activity (enzyme activity; inhibitor; 0.5 µM): 97.1%

COc1ncccc1-c1cnn2ccc(N3CCN(C(=O)OC(C)C)CC3)nc12
remaining binding (binding; competition with immobilised ligand; 1 µM): 58%

Cn1cncc1[C@](O)(COc1ccc(C#N)cc1-c1ccc(OC(F)(F)F)cc1)c1ccc(C#N)cc1
remaining binding (cell-free assay; competition with immobilised ligand; 1 µM): 100%
